Hits are enriched below; roughly 1.3% of the tested compounds scored in any of these assays.
Diaphorase inh: diaphorase inhibition or chemical oxidation counter-screen | diaphorase resazurin-to-resorufin fluorescence, NADH, 16 min; bacterial (C. kluyveri) enzyme, not human | 190,000 tested, 0.69% active | inhibition, % at 20 µM;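 active = primary screen inhibition at 20 µM above a set limit, cut at about 50% in these data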;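 note: plate controls were DMSO with full reaction for no effect and wells lacking NADH for full effect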
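Test system: Clostridium kluyveri diaphorase enzyme / Quantity: diaphorase at 0.14 U/mL in enzyme working solution / Incubation: 16-min room-temperature incubation before reading / Benchmarks: NADH-free wells as positive control, DMSO-only neutral wells / Signal: resorufin fluorescence 544/590 nm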
PfGluPho inh: PfG6PD (Plasmodium falciparum) enzyme inhibition; PfGluPho enzyme, NADPH resazurin-diaphorase fluorescence; inhibition, % at 20 µM; 350,000 tested, 0.78% active; AID 504690;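 active = inhibition reaching at least a set limit at 20 µM in the primary screen, cut at about 59% in these data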;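 note: 0% = DMSO wells with substrate and 100% = DMSO wells lacking glucose-6-phosphate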
TbHK1 inh: T. brucei hexokinase 1 inhibition | 220,000 tested, 0.11% active | recombinant TbHK1, G6PDH-coupled NADH A340 | inhibition, % at 10 µM;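 active = inhibition of 50% or more in the single-dose primary screen; inactive = inhibition below 50%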
G6PDH CS: inhibits Leuconostoc G6PDH, flagging false hits in G6PDH-based assays; Purified L. mesenteroides G6PDH, diaphorase/resazurin coupled fluorescence, 45 min; inhibition, % at 5 µM; 200,000 tested, 0.12% active; in the data active = inhibition above about 50%
HKDC1 inh: blocks human hexokinase HKDC1 activity | 340,000 tested, 0.16% active | recombinant HKDC1, G6PDH/diaphorase resazurin coupled fluorescence | inhibition, % at 20 µM;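 active = inhibition above about 35% when tested at 20 µM, limit read from the data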;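 note: plate controls were DMSO wells with enzyme for no effect and DMSO wells lacking enzyme for full effect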
Target sequence (Q2TB90 whole entry, looked up): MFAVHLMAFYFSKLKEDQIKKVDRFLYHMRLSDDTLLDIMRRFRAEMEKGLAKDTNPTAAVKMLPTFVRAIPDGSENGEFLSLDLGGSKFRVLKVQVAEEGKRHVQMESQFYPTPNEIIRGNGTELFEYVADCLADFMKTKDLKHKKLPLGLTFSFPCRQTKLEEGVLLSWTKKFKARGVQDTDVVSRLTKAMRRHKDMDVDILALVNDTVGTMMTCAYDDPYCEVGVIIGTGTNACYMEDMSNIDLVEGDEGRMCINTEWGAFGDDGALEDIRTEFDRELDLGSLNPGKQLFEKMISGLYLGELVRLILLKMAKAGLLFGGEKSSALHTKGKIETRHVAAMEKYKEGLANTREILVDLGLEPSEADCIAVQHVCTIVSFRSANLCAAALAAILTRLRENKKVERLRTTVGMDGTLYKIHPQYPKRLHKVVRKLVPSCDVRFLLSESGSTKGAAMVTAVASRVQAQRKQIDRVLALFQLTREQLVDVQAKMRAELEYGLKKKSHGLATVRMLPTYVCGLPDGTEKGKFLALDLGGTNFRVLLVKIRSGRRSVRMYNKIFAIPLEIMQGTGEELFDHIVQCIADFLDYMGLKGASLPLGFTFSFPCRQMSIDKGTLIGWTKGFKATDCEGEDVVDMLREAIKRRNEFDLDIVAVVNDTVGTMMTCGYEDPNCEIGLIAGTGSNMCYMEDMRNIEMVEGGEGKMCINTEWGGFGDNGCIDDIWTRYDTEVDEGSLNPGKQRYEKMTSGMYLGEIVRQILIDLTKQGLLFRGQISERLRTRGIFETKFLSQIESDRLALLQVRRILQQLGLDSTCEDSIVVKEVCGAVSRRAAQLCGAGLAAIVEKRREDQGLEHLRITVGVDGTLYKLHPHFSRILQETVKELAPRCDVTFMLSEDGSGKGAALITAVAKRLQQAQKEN
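Test system: recombinant HKDC1 (HK5) hexokinase enzyme, produced in-house; Amount: enzyme 5 µg/mL final; Buffer or medium: Tris pH 8.0 buffer with MgCl2, Tween-20, BSA, BME; Reagent: glucose and ATP substrates; Doses: 20 µM test compound, 1% DMSO; Incubation: 90 min reaction incubation at room temperature, dark; Detection: resorufin fluorescence at 613 nm.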
HKDC1 act conf: confirmation of human HKDC1 activators | recombinant HKDC1, G6PDH/diaphorase resazurin fluorescence; active compounds read low | shares compounds with HKDC1 inh | inhibition, % at 20 µM | 740 tested, 14% active;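 active = inhibition at or below a set negative limit, negative inhibition meaning the enzyme was activated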
PfGluPho conf: confirmation of Plasmodium falciparum G6PD inhibitors. shares compounds with PfGluPho inh. 2,400 tested, 34% active. inhibition, % at 20 µM. recombinant PfGluPho, NADPH-diaphorase-resazurin fluorescence;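 active = inhibition of at least 50% at 20 µM in any single replicate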;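 note: 0% = DMSO with substrate and 100% = DMSO lacking glucose-6-phosphate substrate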
Diaph ctr 10uM: counter-screen for P. falciparum G6PD inhibitors: diaphorase inhibitors, oxidizers; inhibition, % at 20 µM; AID 504862; 820 tested, 39% active; shares compounds with PfGluPho inh; diaphorase-coupled resazurin reduction, fluorescence, NADPH 10 uM;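 active = average inhibition reaching 50% or more with the compound at 20 µM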;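 note: resorufin red fluorescence formed as diaphorase reduces resazurin using NADPH; 0% = DMSO with enzyme and 100% = DMSO without enzyme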
Diaphorase 30uM: diaphorase inhibition or oxidation at 30 uM NADPH; shares compounds with PfGluPho inh; Diaphorase/resazurin coupled assay, resorufin fluorescence; inhibition, % at 20 µM; 820 tested, 29% active; AID 504863;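 active = inhibition averaging 50% or more, tested at 20 µM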;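 note: 0% = DMSO with enzyme and 100% = DMSO wells lacking diaphorase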
An asterisk follows results filed as active.

What do the screens show for `Cc1cc(C)n2cc(CSc3nnc(-c4ccccc4)c(-c4ccccc4)n3)nc2n1`?
PfGluPho inh: 29; HKDC1 inh: 38*; HKDC1 act conf: 38

How did CC(C)CCNc1nnnc2c1sc1nc(N3CCOCC3)c3c(c12)CC(C)(C)SC3 do in these assays?
Diaphorase inh: 28; PfGluPho inh: -1; TbHK1 inh: -25; G6PDH CS: -1; HKDC1 inh: 8

How did Cc1ccccc1/C=C/C(=O)c1ccc([N+](=O)[O-])o1 do in these assays?
PfGluPho inh: 80*; HKDC1 inh: 46*; HKDC1 act conf: 36

What do the screens show for `CCc1ccc(-c2ccc(C(=O)C(F)(F)F)[nH]2)cc1`?
Diaphorase inh: 4; PfGluPho inh: 14; TbHK1 inh: 10; G6PDH CS: 6; HKDC1 inh: -1

How did CN1CCN(C2=C(Cl)C(=O)c3ccccc3C2=O)CC1 do in these assays?
PfGluPho inh: 107*; HKDC1 inh: 44*; HKDC1 act conf: 33; PfGluPho conf: 75*; Diaph ctr 10uM: 74*; Diaphorase 30uM: 77*

Results for CC(NC(=O)CCC(=O)Nc1ccccc1O)c1ccccc1 (centres undefined) ?
PfGluPho inh: 4; HKDC1 inh: -5

Results for O=C1C=C(N(CCO)Cc2ccccc2)c2ccccc2C1=O ?
Diaphorase inh: 21; PfGluPho inh: 71*; TbHK1 inh: -8; G6PDH CS: 54*; HKDC1 inh: 35*; HKDC1 act conf: 29; PfGluPho conf: 46

How did Cn1cnc2cc(NCc3ccc(Cl)cc3)ccc21 do in these assays?
PfGluPho inh: 32; HKDC1 inh: 0

How did COC(=O)c1ccc(NCc2c(O)ccc(O)c2Br)cc1Cl do in these assays?
PfGluPho inh: 104*; HKDC1 inh: 45*; HKDC1 act conf: 21; PfGluPho conf: 39

Results for N#Cc1ccc(CSc2nnc(NC(=O)c3ccc4ncsc4c3)s2)cc1 ?
Diaphorase inh: 9; PfGluPho inh: -4; TbHK1 inh: -8; G6PDH CS: 16; HKDC1 inh: 51*; HKDC1 act conf: 41

How did CCOC(=O)C1=C(CSc2nc(-c3ccncc3)ccc2C#N)OC(N)=C(C#N)C1c1cccnc1 (centres undefined) do in these assays?
Diaphorase inh: 6; PfGluPho inh: 18; TbHK1 inh: -16; G6PDH CS: 13; HKDC1 inh: 7

What do the screens show for `Cc1cc(C(F)F)n2ncc(C(=O)NCCc3ccc(Cl)cc3)c2n1`?
Diaphorase inh: 49; PfGluPho inh: 17; TbHK1 inh: -5; G6PDH CS: -6; HKDC1 inh: 39*; HKDC1 act conf: 36

Results for CCN(C(=O)c1cnc(N2CCN(c3ncccn3)CC2)c2ccccc12)c1cccc(Cl)c1 ?
Diaphorase inh: 33; PfGluPho inh: 25; TbHK1 inh: -13; G6PDH CS: 7; HKDC1 inh: 5

What do the screens show for `CC(C)(C)c1c(Cl)c(O)c(-c2ccccc2)c(=O)n1-c1ccccc1`?
Diaphorase inh: -10; PfGluPho inh: -22; TbHK1 inh: -4; G6PDH CS: -2; HKDC1 inh: 36*; HKDC1 act conf: 41

How did Oc1ccccc1N1CCN(C(=S)Nc2ccc(SC(F)F)cc2)CC1 do in these assays?
Diaphorase inh: 6; PfGluPho inh: 12; TbHK1 inh: 3; G6PDH CS: 8; HKDC1 inh: -5

Results for COc1ccc(CSCC(=O)N/N=C/c2ccc(OCC(=O)NCc3ccco3)cc2)cc1 ?
Diaphorase inh: 25; PfGluPho inh: -9; TbHK1 inh: 5; G6PDH CS: -1; HKDC1 inh: -1

Results for CCOc1ccc(-c2c(=O)n(OCC)c3ccccc3[n+]2[O-])cc1 ?
PfGluPho inh: -10; HKDC1 inh: 4

What do the screens show for `CN(C)CC(C)(C)CNC(=S)Nc1cc(S(=O)(=O)N2CCOCC2)ccc1Cl`?
Diaphorase inh: 12; PfGluPho inh: 0; TbHK1 inh: 5; G6PDH CS: 7; HKDC1 inh: -3

What do the screens show for `O=C1C(=O)c2ccccc2C([O-])=C1[n+]1ccccc1`?
PfGluPho inh: -16; TbHK1 inh: -24; HKDC1 inh: 10

Results for COc1ccc(NC(=O)CSc2nnc(NC(=O)c3ccccc3C(=O)O)s2)cc1 ?
Diaphorase inh: 16; PfGluPho inh: -10; TbHK1 inh: -5; G6PDH CS: 11; HKDC1 inh: -5

Results for O=c1c2ccccc2nc(/C=C/c2cccnc2)n1Cc1ccccc1 ?
Diaphorase inh: 14; PfGluPho inh: 25; TbHK1 inh: -18; G6PDH CS: 10; HKDC1 inh: 81*; HKDC1 act conf: 61

Results for Cc1cccc(C)c1Nc1nnc(SCc2cn3cccc(C)c3n2)s1 ?
Diaphorase inh: 47; PfGluPho inh: 16; TbHK1 inh: -3; G6PDH CS: 16; HKDC1 inh: 34; HKDC1 act conf: 54

Results for CC1(OC(=O)CCc2ccccc2)C(=O)C=C2C=C(c3ccc(C#N)cc3)N(Cc3ccccc3)C=C2C1=O (centres undefined) ?
PfGluPho inh: 84*; TbHK1 inh: -20; HKDC1 inh: 36*; HKDC1 act conf: -9; PfGluPho conf: 36

Results for Cc1ccc(S(=O)(=O)Nc2c(O)ccc3ccccc23)cc1 ?
PfGluPho inh: 81*; HKDC1 inh: 38*; HKDC1 act conf: 35; PfGluPho conf: 47

What do the screens show for `C=CCn1c(SCc2nc3sc4c(c3c(=O)[nH]2)CCCC4)nc2ccccc2c1=O`?
Diaphorase inh: 16; PfGluPho inh: -4; TbHK1 inh: 2; G6PDH CS: 17; HKDC1 inh: -3

Screens: PubChem BioAssay, several laboratories
